Assay results from ChEMBL document CHEMBL3745671, “Discovery of N-[5-(6-Chloro-3-cyano-1-methyl-1H-indol-2-yl)-pyridin-3-ylmethyl]-ethanesulfonamide, a Cortisol-Sparing CYP11B2 Inhibitor that Lowers Aldosterone in Human Subjects” (J Med Chem, 2015).
In brackets after ≈: the same amount, converted by molar mass.

How the values were obtained:
[1] = target: T1, Cytochrome P450 11B2, mitochondrial (Homo sapiens, UniProt P19099); assay: Inhibition of CYP11B2 in human […] cells assessed as decrease in […] aldosterone secretion after 24 hrs by RIA; format: cell-based
T1 sequence (P19099 whole entry): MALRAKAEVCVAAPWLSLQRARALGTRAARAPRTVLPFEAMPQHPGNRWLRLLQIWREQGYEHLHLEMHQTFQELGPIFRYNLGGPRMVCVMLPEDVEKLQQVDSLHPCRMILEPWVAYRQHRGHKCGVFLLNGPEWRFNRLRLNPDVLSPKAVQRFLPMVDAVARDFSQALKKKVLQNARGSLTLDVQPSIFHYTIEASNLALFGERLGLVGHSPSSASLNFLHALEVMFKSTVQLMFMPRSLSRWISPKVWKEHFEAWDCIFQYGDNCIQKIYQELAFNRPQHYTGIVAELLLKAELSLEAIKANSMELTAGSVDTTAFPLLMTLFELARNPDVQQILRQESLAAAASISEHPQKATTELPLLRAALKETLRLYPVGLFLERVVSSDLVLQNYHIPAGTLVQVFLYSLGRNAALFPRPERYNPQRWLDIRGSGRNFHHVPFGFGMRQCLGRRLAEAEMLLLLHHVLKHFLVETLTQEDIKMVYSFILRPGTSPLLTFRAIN

[2] = target: T1, Cytochrome P450 11B2, mitochondrial; assay: Inhibition of human recombinant CYP11B2 using 11-deoxycorticosterone as substrate after 2 hrs by scintillation proximity assay
[3] = organism: Homo sapiens; assay: Selectivity ratio of IC50 for human recombinant CYP11B1 to IC50 for human recombinant CYP11B2
[4] = target: T2, CYP19 (aromatase) (Homo sapiens, UniProt P11511); assay: Inhibition of human CYP19 at 10 uM preincubated for 10 mins with NADPH followed by protein addition measured after 90 mins by fluorometric analysis
T2 sequence (P11511 whole entry): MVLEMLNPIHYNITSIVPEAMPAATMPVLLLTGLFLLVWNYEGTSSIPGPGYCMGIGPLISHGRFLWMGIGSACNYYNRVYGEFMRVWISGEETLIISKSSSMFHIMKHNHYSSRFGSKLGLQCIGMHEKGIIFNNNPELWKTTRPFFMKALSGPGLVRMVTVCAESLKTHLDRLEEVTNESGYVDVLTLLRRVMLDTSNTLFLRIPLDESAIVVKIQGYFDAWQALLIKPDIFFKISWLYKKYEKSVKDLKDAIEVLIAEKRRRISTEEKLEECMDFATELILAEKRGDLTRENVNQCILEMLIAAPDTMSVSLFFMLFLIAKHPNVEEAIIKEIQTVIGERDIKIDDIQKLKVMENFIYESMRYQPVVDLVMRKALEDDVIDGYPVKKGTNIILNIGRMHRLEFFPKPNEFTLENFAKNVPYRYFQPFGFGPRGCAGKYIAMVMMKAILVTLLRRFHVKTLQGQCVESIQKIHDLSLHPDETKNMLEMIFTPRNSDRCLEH

[5] = Half life in rat liver microsomes after 30 mins by LC/MS/MS analysis; format: ADME
[6] = Half life in human liver microsomes after 30 mins by LC/MS/MS analysis; format: ADME
[7] = target: T3, Cytochrome P450 11B2, mitochondrial (Rattus norvegicus, UniProt P30099); assay: Inhibition of recombinant rat CYP11B2 using 11-deoxycorticosterone as substrate after 2 hrs by scintillation proximity assay
T3 sequence (P30099 whole entry): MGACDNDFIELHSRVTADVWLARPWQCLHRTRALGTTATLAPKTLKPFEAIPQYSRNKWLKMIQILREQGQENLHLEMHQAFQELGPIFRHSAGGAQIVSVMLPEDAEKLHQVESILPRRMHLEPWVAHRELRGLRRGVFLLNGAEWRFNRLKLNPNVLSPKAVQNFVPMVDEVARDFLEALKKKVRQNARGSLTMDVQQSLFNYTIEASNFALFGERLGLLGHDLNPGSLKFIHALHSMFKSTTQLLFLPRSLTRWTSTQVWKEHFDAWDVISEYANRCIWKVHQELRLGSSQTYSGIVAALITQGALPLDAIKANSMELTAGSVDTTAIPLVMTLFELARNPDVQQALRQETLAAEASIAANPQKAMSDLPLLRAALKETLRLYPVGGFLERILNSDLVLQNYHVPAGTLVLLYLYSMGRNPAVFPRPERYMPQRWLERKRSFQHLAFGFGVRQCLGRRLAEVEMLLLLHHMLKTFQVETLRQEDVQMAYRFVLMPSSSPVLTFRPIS

[8] = target: T4, Amine oxidase [flavin-containing] A (Homo sapiens, UniProt P21397); assay: Inhibition of MAO-A (unknown origin)
T4 sequence (P21397 whole entry): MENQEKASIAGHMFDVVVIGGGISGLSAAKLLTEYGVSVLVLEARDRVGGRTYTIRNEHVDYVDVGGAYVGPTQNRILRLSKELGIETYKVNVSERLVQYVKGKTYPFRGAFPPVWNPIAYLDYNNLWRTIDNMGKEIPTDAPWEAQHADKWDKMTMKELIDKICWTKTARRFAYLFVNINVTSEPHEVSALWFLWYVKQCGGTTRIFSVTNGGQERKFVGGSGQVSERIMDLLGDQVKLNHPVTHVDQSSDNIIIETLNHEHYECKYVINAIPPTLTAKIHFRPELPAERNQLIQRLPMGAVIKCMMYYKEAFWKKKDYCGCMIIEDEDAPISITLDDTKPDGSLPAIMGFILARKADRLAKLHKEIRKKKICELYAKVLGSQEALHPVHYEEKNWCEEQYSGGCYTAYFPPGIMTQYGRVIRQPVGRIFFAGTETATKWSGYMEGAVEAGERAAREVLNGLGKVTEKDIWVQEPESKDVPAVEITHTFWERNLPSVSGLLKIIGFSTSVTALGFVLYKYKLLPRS

[9] = organism: Macaca fascicularis; assay: Selectivity ratio of IC50 for cynomolgus monkey CYP11B1 to IC50 for cynomolgus monkey CYP11B2
Summary of the method: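 Adrenal homogenates from cynomolgus monkey (Macaca fascicularis) served as the enzyme source, with 11-DOC as substrate. CYP11B2 activity was read as aldosterone production and CYP11B1 activity as cortisol production. The value is the CYP11B1 IC50 divided by the CYP11B2 IC50.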

[10] = Equilibrium solubility of the compound in buffer at pH 6.8; format: physicochemical
Summary of the method: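 Equilibrium solubility measured in buffer at pH 6.8.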

[11] = Clearance in continuous angiotensin-2 infusion Sprague-Dawley rat model at 3 mg/kg, po and 1 mg/kg, iv; format: ADME, organism-based; details: in vivo
[12] = Oral bioavailability in continuous angiotensin 2 infusion Sprague-Dawley rat model at 3 mg/kg; format: ADME, organism-based; details: in vivo
Summary of the method: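 Male Sprague Dawley rats, 200–300 g. IV: 0.3 mg/1 mL/kg (free base) slow injection via jugular vein, n=2. Oral gavage at 1 mg/5 mL/kg or 3 mg/5 mL/kg in solution, n=3. Jugular catheter blood at 5 min (iv only), 0.25–8 h into EDTA; plasma after protein precipitation with acetonitrile containing internal standard, HPLC-MS; noncompartmental parameters.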

[13] = Half life in continuous angiotensin 2 infusion Sprague-Dawley rat model at 3 mg/kg, po and 1 mg/kg, iv; format: ADME, organism-based; details: in vivo
[14] = Inhibition of CYP11B2 in cynomolgus monkey adrenal homogenates assessed as inhibition of aldosterone secretion; format: tissue-based, Macaca fascicularis
Summary of the method: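 Cynomolgus monkey adrenal homogenates, with 11-DOC as substrate; aldosterone secretion inhibition determined as IC50.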

[15] = AUC (0 to 24 hrs) in Sprague-Dawley rat at 1 mg/kg, po; details: in vivo

| Compound | IC50 [1] [nM] | IC50 [2] [nM] | Ratio IC50 [3] | inhibition at 1.5 h, 10 µM [4] [%] | half-life [5] [min] | half-life [6] [min] | IC50 [7] [nM] | IC50 [8] [nM] | Ratio IC50 [9] | inhibition (INH) ([8]; human) | solubility thermodynamic [10] [µM] | clearance [11] [mL/min/kg] | bioavailability [12] [%] | half-life [13] [min] | IC50 [14] [nM] | AUC(0-t) at 24 h [15] [µM·h] |
| --- | --- | --- | --- | --- | --- | --- | --- | --- | --- | --- | --- | --- | --- | --- | --- | --- |
| Cn1c(-c2cccnc2)c(C#N)c2ccc(Cl)cc21 | 4 | 2.5 | 43 | 47 | 47 | 259 | 8000 | 210 |  |  |  |  |  |  |  |  |
| Cc1c(-c2cccnc2)[nH]c2ccccc12 | 21 | 3 | 27 | 94 |  |  | 3900 |  |  |  |  |  |  |  |  |  |
| CCS(=O)(=O)Nc1cncc(-c2c(C#N)c3ccccc3n2C)c1 | 380 |  |  |  |  |  |  |  |  |  |  |  |  |  |  |  |
| CCS(=O)(=O)Nc1cncc(-c2c(C#N)c3ccc(Cl)cc3n2C)c1 | 13 | 11 | 43 | 15 | 176 | > 400 | 53100 |  | 636 | Not Active |  |  |  |  |  |  |
| CCS(=O)(=O)NCc1cncc(-c2cc3ccc(Cl)nc3n2C)c1 | 7 | 1.1 | 86 | 11 | 40 | 21 |  |  | 99 |  | 450 (≈ 164 µg/mL) | 68 | 100 | 24 | 6 | 0.75 |
| CCS(=O)(=O)NCc1cncc(-c2cc3cnc(Cl)cc3n2C)c1 | 169 | 22 | 21 |  |  |  |  |  |  |  |  |  |  |  |  |  |
| Cc1c(-c2cccnc2)n(C)c2ccccc12 | 9 | 1.4 | 38 | 91 | 5 | 12 |  |  |  |  |  |  |  |  |  |  |
| CN(C)S(=O)(=O)Oc1cncc(-c2c(C#N)c3ccccc3n2C)c1 | 39 | 2 | 103 | 27 | 1 | 3 | 2000 | > 10000 |  |  |  |  |  |  |  |  |
| Cn1c(-c2cccnc2)c(C#N)c2ccccc21 | 90 | 11 | 56 | 58 | 30 | 10 | 10900 |  | 396 |  |  |  |  |  | 9 |  |
